Measurements from ChEMBL document CHEMBL1121441, “Synthesis and properties of the sulfonyl analogues of 4(5)-aminoimidazole-5(4)-carboxamide, 4(5)-(formylamino)imidazole-5(4)-carboxamide, guanine, and xanthine” (J Med Chem, 1980).
The source made the active and inactive calls. The rule behind the calls is not given here.

What was measured:
L1210 = assay: Compound tested for inhibition of growth of L1210 cells in culture at 10e-4 M; NI = no inhibition; format: functional, cell-based; settings: Mus musculus
Procedure, shortened: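 Murine L1210 leukemia cells were harvested in log phase and resuspended in RPMI 1640 with 10% fetal bovine serum at a starting density of 17.5×10^4 cells/mL. Analogue stock was 5×10⁻³ M in phosphate-buffered saline, pH 7.4, filter-sterilized, then serially diluted in medium. Final concentrations were 10⁻⁴ to 10⁻⁸ M. Cultures grew 72 h at 37 °C and were counted every 24 h by Coulter counter against untreated controls.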

[1] = Compound was tested for apparent dissociation constant at pH 7; format: ADME
Procedure, shortened: (§1)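 pKa values were determined potentiometrically on 0.001 M solutions with a pH meter. For one analogue the values came from least-squares analysis with activity corrections. Measurement temperature was recorded with each value, and standard deviations were reported.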

[2] = Compound was tested for apparent dissociation constant at pH 14; format: ADME; procedure, shortened: as §1
[3] = Compound was tested for apparent dissociation constant at pH 9; format: ADME; procedure, shortened: as §1
[4] = Compound was tested for apparent dissociation constant at pH 10; format: ADME; procedure, shortened: as §1
[5] = Compound was tested for apparent dissociation constant at pH 13; format: ADME; procedure, shortened: as §1

pKa [1]	pKa [2]	pKa [3]	pKa [4]	pKa [5]	SMILES	inhibition (L1210)
9.43					Nc1[nH]cnc1S(N)(=O)=O	inactive
	11.6	6.84			NC1=NS(=O)(=O)c2nc[nH]c2N1	inactive
8.7					NS(=O)(=O)c1[nH]cnc1NC=O	inactive
2.55			8.99	11	O=C1Nc2[nH]cnc2S(=O)(=O)N1	inactive
